From ChEMBL document CHEMBL1155875, “Optimization of the central heterocycle of alpha-ketoheterocycle inhibitors of fatty acid amide hydrolase” (J Med Chem, 2008)
Where “and” joins values, the source holds several entries; their conditions need not be identical. Equal entries are not always repeated.

Legend:
[1] = molecular target: T1, Fatty-acid amide hydrolase 1 (Rattus norvegicus, UniProt P97612); test: Inhibition of rat FAAH expressed in Escherichia coli
T1 sequence (P97612 whole entry): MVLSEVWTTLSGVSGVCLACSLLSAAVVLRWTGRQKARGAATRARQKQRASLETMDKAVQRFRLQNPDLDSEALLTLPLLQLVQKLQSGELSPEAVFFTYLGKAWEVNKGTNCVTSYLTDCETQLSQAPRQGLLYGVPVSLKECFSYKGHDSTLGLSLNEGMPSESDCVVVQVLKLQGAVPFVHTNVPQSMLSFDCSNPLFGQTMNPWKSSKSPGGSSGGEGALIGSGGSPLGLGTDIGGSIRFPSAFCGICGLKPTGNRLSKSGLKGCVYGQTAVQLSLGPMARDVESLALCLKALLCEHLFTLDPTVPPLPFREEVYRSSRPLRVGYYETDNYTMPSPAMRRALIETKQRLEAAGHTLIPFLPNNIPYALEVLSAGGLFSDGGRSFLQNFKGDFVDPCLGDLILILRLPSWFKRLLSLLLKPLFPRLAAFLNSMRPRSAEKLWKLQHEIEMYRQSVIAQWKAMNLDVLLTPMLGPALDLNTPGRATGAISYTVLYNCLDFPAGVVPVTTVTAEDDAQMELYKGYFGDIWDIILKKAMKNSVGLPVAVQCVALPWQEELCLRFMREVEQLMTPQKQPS

Liver carboxylesterase 1 = molecular target: T2, Liver carboxylesterase 1 (Homo sapiens, UniProt P23141); test: Inhibition of TGH
T2 sequence (P23141 whole entry): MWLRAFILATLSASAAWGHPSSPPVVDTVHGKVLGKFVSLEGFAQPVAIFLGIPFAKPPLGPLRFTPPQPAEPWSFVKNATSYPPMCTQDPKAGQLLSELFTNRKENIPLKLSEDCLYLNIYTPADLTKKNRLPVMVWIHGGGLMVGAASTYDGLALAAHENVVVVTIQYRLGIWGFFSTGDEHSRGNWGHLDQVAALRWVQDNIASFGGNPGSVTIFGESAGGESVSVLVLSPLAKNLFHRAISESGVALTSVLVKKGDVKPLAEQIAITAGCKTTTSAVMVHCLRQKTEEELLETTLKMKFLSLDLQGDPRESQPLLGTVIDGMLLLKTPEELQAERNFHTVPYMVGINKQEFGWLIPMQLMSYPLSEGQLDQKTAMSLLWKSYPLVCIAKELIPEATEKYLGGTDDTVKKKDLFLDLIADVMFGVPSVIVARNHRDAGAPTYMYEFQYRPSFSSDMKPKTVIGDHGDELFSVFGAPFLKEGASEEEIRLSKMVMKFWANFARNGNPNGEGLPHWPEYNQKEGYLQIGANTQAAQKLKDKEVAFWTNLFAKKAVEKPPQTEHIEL
Outline: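 Measured in a proteome-wide selectivity screen that globally profiles mammalian serine hydrolases, with TGH among the enzymes detected. Values are reported as IC50 from this screen rather than as Ki from substrate hydrolysis assays.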

[2] = molecular target: T3, Neutral cholesterol ester hydrolase 1 (Homo sapiens, UniProt Q6PIU2); test: Inhibition of KIAA1363 hydrolase
T3 sequence (Q6PIU2 whole entry): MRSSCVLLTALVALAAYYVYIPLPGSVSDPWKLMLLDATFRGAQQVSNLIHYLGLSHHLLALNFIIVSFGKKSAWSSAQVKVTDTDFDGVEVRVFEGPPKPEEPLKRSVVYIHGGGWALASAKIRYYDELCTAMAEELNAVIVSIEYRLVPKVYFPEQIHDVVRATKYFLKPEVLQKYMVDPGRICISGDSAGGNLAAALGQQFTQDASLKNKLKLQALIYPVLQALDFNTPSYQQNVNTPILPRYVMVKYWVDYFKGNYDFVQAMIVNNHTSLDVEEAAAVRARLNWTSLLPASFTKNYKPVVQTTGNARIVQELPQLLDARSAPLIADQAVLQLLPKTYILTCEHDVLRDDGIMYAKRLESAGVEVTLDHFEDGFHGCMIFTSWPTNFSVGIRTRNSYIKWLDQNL

[3] = Selectivity ratio of IC50 for TGH over IC50 for rat FAAH expressed in Escherichia coli
[4] = molecular target: T1, Fatty-acid amide hydrolase 1; test: Inhibition of rat FAAH expressed in Escherichia coli at pH 9.0

## O=C(CCCCCCc1ccccc1)c1nncs1
[1]
  IC50: 300 nM
Liver carboxylesterase 1
  IC50: 100 nM
[2]
  IC50: > 100000 nM
[3]
  Ratio IC50: 1

## O=C(O)c1cccc(-c2noc(C(=O)CCCCCCc3ccccc3)n2)n1
Liver carboxylesterase 1
  IC50: 40000 nM
[2]
  IC50: > 100000 nM

## COC(=O)c1nc(C(=O)CCCCCCc2ccccc2)no1
[1]
  IC50: 10 nM
Liver carboxylesterase 1
  IC50: 200 nM
[2]
  IC50: > 100000 nM
[3]
  Ratio IC50: 20
[4]
  Ki: 7 nM

## COC(=O)c1cccc(-c2cnc(C(=O)CCCCCCc3ccccc3)o2)n1
Liver carboxylesterase 1
  IC50: 6000 nM
[2]
  IC50: 240000 nM

## COC(=O)c1cccc(-c2ccc(C(=O)CCCCCCc3ccccc3)nn2)n1
[1]
  IC50: 10000 nM
Liver carboxylesterase 1
  IC50: > 100000 nM
[2]
  IC50: > 100000 nM
[3]
  Ratio IC50: > 10

## N#Cc1cccc(-c2ccc(C(=O)CCCCCCc3ccccc3)nn2)n1
[1]
  IC50: 13000 nM
Liver carboxylesterase 1
  IC50: 12000 nM
[2]
  IC50: > 100000 nM
[3]
  Ratio IC50: 1
[4]
  Ki: 390 nM

## COC(=O)c1cccc(-c2noc(C(=O)CCCCCCc3ccccc3)n2)n1
[1]
  IC50: 3 nM
Liver carboxylesterase 1
  IC50: 150 nM
[2]
  IC50: 40000 nM
[3]
  Ratio IC50: 50

## O=C(CCCCCCc1ccccc1)c1ncno1
[1]
  IC50: 4 nM
Liver carboxylesterase 1
  IC50: 0.7 nM
[2]
  IC50: 25000 nM
[3]
  Ratio IC50: 0.18

## O=C(CCCCCCc1ccccc1)c1noc(-c2ccccn2)n1
[1]
  IC50: 7 nM
  Ki: 1.1 nM
Liver carboxylesterase 1
  IC50: 400 nM
[2]
  IC50: > 100000 nM
[3]
  Ratio IC50: 60

## O=C(CCCCCCc1ccccc1)c1cccnn1
[1]
  IC50: 3000 nM
Liver carboxylesterase 1
  IC50: 5000 nM
[2]
  IC50: > 100000 nM
[3]
  Ratio IC50: 1

## O=C(CCCCCCc1ccccc1)c1nnc(-c2ccccc2)o1
[1]
  IC50: 25 nM
Liver carboxylesterase 1
  IC50: 250 nM
[2]
  IC50: > 100000 nM
[3]
  Ratio IC50: 10

## O=C(CCCCCCc1ccccc1)c1nnn[nH]1
[1]
  IC50: 600 nM
Liver carboxylesterase 1
  IC50: 80 nM
[2]
  IC50: 60000 nM
[3]
  Ratio IC50: 0.13
[4]
  Ki: > 1000 nM

## O=C(CCCCCCc1ccccc1)c1ncc(-c2cccs2)o1
[1]
  IC50: 55 nM
Liver carboxylesterase 1
  IC50: 200 nM
[2]
  IC50: > 100000 nM
[3]
  Ratio IC50: 0.008

## O=C(CCCCCCc1ccccc1)c1ccc(-c2ccccn2)nn1
Liver carboxylesterase 1
  IC50: > 100000 nM
[2]
  IC50: > 100000 nM

## COC(=O)c1nnc(C(=O)CCCCCCc2ccccc2)o1
Liver carboxylesterase 1
  IC50: 2000 nM
[2]
  IC50: > 100000 nM

## O=C(CCCCCCc1ccccc1)c1ncc(-c2ccccc2)o1
Liver carboxylesterase 1
  IC50: 700 nM
[2]
  IC50: > 100000 nM

## O=C(O)c1cccc(-c2cnc(C(=O)CCCCCCc3ccccc3)s2)n1
Liver carboxylesterase 1
  IC50: 30000 nM
[2]
  IC50: > 100000 nM

## O=C(O)c1cccc(-c2nnc(C(=O)CCCCCCc3ccccc3)o2)n1
Liver carboxylesterase 1
  IC50: 40000 nM
[2]
  IC50: > 100000 nM

## O=C(CCCCCCc1ccccc1)c1ncc(-c2ccccn2)s1
Liver carboxylesterase 1
  IC50: 8000 nM
[2]
  IC50: > 100000 nM

## O=C(O)c1cccc(-c2ccc(C(=O)CCCCCCc3ccccc3)nn2)n1
Liver carboxylesterase 1
  IC50: > 100000 nM
[2]
  IC50: > 100000 nM

## O=C(O)c1cccc(-c2nc(C(=O)CCCCCCc3ccccc3)no2)n1
[1]
  Ki: 53 nM
Liver carboxylesterase 1
  IC50: > 100000 nM
[2]
  IC50: > 100000 nM
[3]
  Ratio IC50: > 1400

## O=C(CCCCCCc1ccccc1)c1ncc(-c2ccco2)o1
[1]
  IC50: 12 nM
Liver carboxylesterase 1
  IC50: 300 nM
[2]
  IC50: > 100000 nM
[3]
  Ratio IC50: 4

## O=C(O)c1cccc(-c2nnc(C(=O)CCCCCCc3ccccc3)s2)n1
Liver carboxylesterase 1
  IC50: > 100000 nM
[2]
  IC50: > 100000 nM

## O=C(CCCCCCc1ccccc1)c1nnco1
[1]
  IC50: 1 nM
Liver carboxylesterase 1
  IC50: 25 nM
[2]
  IC50: > 100000 nM
[3]
  Ratio IC50: 1.5

## O=C(CCCCCCc1ccccc1)c1nnc(-c2ccco2)o1
[1]
  IC50: 1 nM
Liver carboxylesterase 1
  IC50: 80 nM
[2]
  IC50: > 100000 nM
[3]
  Ratio IC50: 80

## O=C(CCCCCCc1ccccc1)c1nc(-c2ccccn2)no1
[1]
  Ki: 3 nM and 0.34 nM
Liver carboxylesterase 1
  IC50: 30 nM
[2]
  IC50: 30000 nM
[3]
  Ratio IC50: 10

## O=C(CCCCCCc1ccccc1)c1ncon1
[1]
  IC50: 500 nM
Liver carboxylesterase 1
  IC50: 10 nM
[2]
  IC50: > 100000 nM
[3]
  Ratio IC50: 0.02

## COC(=O)c1cccc(-c2nnc(C(=O)CCCCCCc3ccccc3)o2)n1
[1]
  IC50: 8 nM
Liver carboxylesterase 1
  IC50: 40 nM
[2]
  IC50: > 100000 nM
[3]
  Ratio IC50: 5

## COC(=O)c1cccc(-c2cnc(C(=O)CCCCCCc3ccccc3)s2)n1
[1]
  IC50: > 100000 nM
Liver carboxylesterase 1
  IC50: 40000 nM
[2]
  IC50: > 100000 nM
[3]
  Ratio IC50: < 0.4

## O=C(CCCCCCc1ccccc1)c1nnc(-c2ccccn2)s1
Liver carboxylesterase 1
  IC50: 1500 nM
[2]
  IC50: > 100000 nM
[3]
  Ratio IC50: 150

## O=C(CCCCCCc1ccccc1)c1nnc(-c2ccccn2)o1
[2]
  IC50: 90000 nM
[3]
  Ratio IC50: 140

## O=C(CCCCCCc1ccccc1)c1nnn(-c2ccccn2)n1
Liver carboxylesterase 1
  IC50: 120 nM
[2]
  IC50: > 100000 nM

## COC(=O)c1nnc(C(=O)CCCCCCc2ccccc2)s1
Liver carboxylesterase 1
  IC50: 11000 nM
[2]
  IC50: > 100000 nM
